Common to all, as to format: functional
Experiment [1] deals with Staphylococcus aureus. As to the kind of experiment: Antibacterial activity against ciprofloxacin susceptible Staphylococcus aureus subsp. aureus ATCC 13709 by broth microdilution method. Put shortly:
(§1)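 Broth microdilution per CLSI (NCCLS M7-A5) guidelines; MIC taken as lowest concentration inhibiting visible growth. Strains are ciprofloxacin-susceptible reference strains.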

For experiment [2], the system named is Streptococcus pneumoniae. As to the kind of experiment: Antibacterial activity against ciprofloxacin susceptible Streptococcus pneumoniae ATCC 49619 by broth microdilution method. Put shortly:
as §1

Experiment [3] concerns Escherichia coli. As to the kind of experiment: Antibacterial activity against ciprofloxacin susceptible Escherichia coli ATCC 25922 by broth microdilution method. In a few lines:
as §1
In general terms: In broth dilution the organism is exposed to a series of concentrations in liquid medium.

For experiment [4], the system named is Streptococcus pneumoniae. The experiment is described as follows: Antibacterial activity against ciprofloxacin resistant Streptococcus pneumoniae OC5462 by broth microdilution method. Put shortly: (§2)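 MIC determined by broth microdilution following CLSI (formerly NCCLS) M7-A5 guidelines for aerobically growing bacteria. MIC is the lowest compound concentration inhibiting visible growth. Strains are ciprofloxacin-resistant clinical isolates tested within a six-strain abbreviated panel.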

Experiment [5] concerns Streptococcus pneumoniae. The experiment is described as follows: Antibacterial activity against ciprofloxacin resistant Streptococcus pneumoniae OC5458 by broth microdilution method. In a few lines:
as §2

The subject of experiment [6] is Streptococcus pneumoniae. The experiment is described as follows: Antibacterial activity against ciprofloxacin resistant Streptococcus pneumoniae OC5465 by broth microdilution method. Put shortly:
as §2

In experiment [7] the test system is Staphylococcus aureus. The experiment is described as follows: Antimicrobial activity against Staphylococcus aureus subsp. aureus ATCC 13709 infected in po dosed Swiss Webster mouse treated 1 hr after infection measured fter 3 days. As to conditions: ATCC 13709, po. Put shortly: (§3)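 Female Swiss-Webster mice infected ip with S. aureus ATCC13709; test compound given subcutaneously or orally 1 h post-infection; mortality followed for three days; untreated infected mice served as controls.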

For experiment [8], the system named is Staphylococcus aureus. As to the kind of experiment: Antimicrobial activity against Staphylococcus aureus subsp. aureus ATCC 13709 infected in sc dosed Swiss Webster mouse treated 1 hr after infection measured fter 3 days. To be noted: ATCC 13709, sc. In a few lines:
as §3

Values after ≈ are worked out from the molar mass of the structure shown. Active and inactive are the calls of the source. No cut-off for these calls is given here.

Usually MIC stands for the lowest concentration found to suppress growth. A word on the ED50: it is the dose at which the effect has come halfway, by size or by number of responders.

As for `COc1c(-c2cc3n(c2)CCN[C@@H]3C)c(F)cc2c1N(C1CC1)CC(C(=O)O)C2=O` (stereo not given in full), the MIC was 0.25 µg/mL (≈ 0.605 µM) in experiment [1]; 2 µg/mL (≈ 4.84 µM) in experiment [2]; 8 µg/mL (≈ 19.3 µM) in experiment [3]; 16 µg/mL (≈ 38.7 µM) in experiment [4]; greater than 16 µg/mL in experiment [5]; 2 µg/mL (≈ 4.84 µM) in experiment [6].

As to `C[C@H]1Cn2cc(-c3cc4c(cc3F)C(=O)C(C(=O)O)CN4C3CC3)cc2CN1` (stereo not given in full), the MIC in experiment [1] stood at 0.06 µg/mL (≈ 0.156 µM); in experiment [2] it was 0.5 µg/mL (≈ 1.3 µM); in experiment [3], 2 µg/mL (≈ 5.22 µM); in experiment [4], 4 µg/mL (≈ 10.4 µM); in experiment [5], 2 µg/mL (≈ 5.22 µM); in experiment [6] it was 0.12 µg/mL (≈ 0.313 µM).

Take `C[C@@H]1NCCn2cc(-c3nc4c(cc3F)C(=O)C(C(=O)O)CN4C3CC3)cc21` (stereo not given in full): the MIC in experiment [1] was found to be 0.5 µg/mL (≈ 1.3 µM); in experiment [2], 1 µg/mL (≈ 2.6 µM); in experiment [3], 8 µg/mL (≈ 20.8 µM); in experiment [4], 8 µg/mL (≈ 20.8 µM); in experiment [5], 8 µg/mL (≈ 20.8 µM); in experiment [6], 1 µg/mL (≈ 2.6 µM).

For `C[C@@H]1NCCn2cc(-c3nc4c(cc3F)C(=O)C(C(=O)O)CN4c3ccc(F)cc3F)cc21` (stereo not given in full), the MIC is 1 µg/mL (≈ 2.19 µM) in experiment [1]; 4 µg/mL (≈ 8.76 µM) in experiment [2]; greater than 16 µg/mL in experiment [3]; greater than 16 µg/mL in experiment [4]; greater than 16 µg/mL in experiment [5]; 8 µg/mL (≈ 17.5 µM) in experiment [6].

On to `C[C@@H]1NCCn2cc(-c3ccc4c(c3OC(F)F)N(C3CC3)CC(C(=O)O)C4=O)cc21` (stereo not given in full), for which the MIC in experiment [1] was 0.5 µg/mL (≈ 1.16 µM); in experiment [2], 1 µg/mL (≈ 2.32 µM); in experiment [3], 4 µg/mL (≈ 9.27 µM); in experiment [4], 16 µg/mL (≈ 37.1 µM); in experiment [5], 4 µg/mL (≈ 9.27 µM); in experiment [6], 2 µg/mL (≈ 4.64 µM).

With `C[C@H]1Cn2cc(-c3c(F)cc4c5c3OC[C@H](C)N5CC(C(=O)O)C4=O)cc2CN1` (stereo not given in full), the MIC in experiment [1] is 0.25 µg/mL (≈ 0.626 µM); in experiment [2] it was 1 µg/mL (≈ 2.5 µM); in experiment [3], 4 µg/mL (≈ 10 µM); in experiment [4], 8 µg/mL (≈ 20 µM); in experiment [5] it was 4 µg/mL (≈ 10 µM); in experiment [6], 0.5 µg/mL (≈ 1.25 µM).

For the compound `C[C@H]1Cn2cc(-c3nc4c(cc3F)C(=O)C(C(=O)O)CN4c3ccc(F)cc3F)cc2CN1` (stereo not given in full), the MIC in experiment [1] came out at 0.12 µg/mL (≈ 0.263 µM); in experiment [2], 1 µg/mL (≈ 2.19 µM); in experiment [3] it was 16 µg/mL (≈ 35.1 µM); in experiment [4] it was 16 µg/mL (≈ 35.1 µM); in experiment [5], 16 µg/mL (≈ 35.1 µM); in experiment [6], 2 µg/mL (≈ 4.38 µM).

Turning to `C[C@H]1Cn2cc(-c3ccc4c(c3OC(F)F)N(C3CC3)CC(C(=O)O)C4=O)cc2CN1` (stereo not given in full), the MIC in experiment [1] was determined as 0.12 µg/mL (≈ 0.278 µM); in experiment [2], 1 µg/mL (≈ 2.32 µM); in experiment [3] it was 1 µg/mL (≈ 2.32 µM); in experiment [4] it was 8 µg/mL (≈ 18.5 µM); in experiment [5] it was 1 µg/mL (≈ 2.32 µM); in experiment [6] it was 1 µg/mL (≈ 2.32 µM).

As for `C[C@@H]1NCCn2cc(-c3c(F)cc4c(c3OC(F)F)N(C3CC3)CC(C(=O)O)C4=O)cc21` (stereo not given in full), the MIC was 0.25 µg/mL (≈ 0.556 µM) in experiment [1]; 2 µg/mL (≈ 4.45 µM) in experiment [2]; 1 µg/mL (≈ 2.23 µM) in experiment [3]; 8 µg/mL (≈ 17.8 µM) in experiment [4]; 2 µg/mL (≈ 4.45 µM) in experiment [5]; 2 µg/mL (≈ 4.45 µM) in experiment [6].

Turning to `O=C(O)c1cn(C2CC2)c2cc(N3CCNCC3)c(F)cc2c1=O` [CIPROFLOXACIN], the MIC was 0.12 µg/mL (≈ 0.362 µM) in experiment [1]; 1 µg/mL (≈ 3.02 µM) in experiment [2]; 0.03 µg/mL (≈ 0.0905 µM) in experiment [3]; greater than 16 µg/mL in experiment [4]; greater than 16 µg/mL in experiment [5]; greater than 16 µg/mL in experiment [6]. In addition, the ED50 in experiment [7] turned out to be 10.8 mg/kg; in experiment [8], 1.4 mg/kg.

As for `C[C@@H]1NCCn2cc(-c3c(F)cc4c5c3OC[C@H](C)N5CC(C(=O)O)C4=O)cc21` (stereo not given in full), the MIC came out at 0.25 µg/mL (≈ 0.626 µM) in experiment [1]; 1 µg/mL (≈ 2.5 µM) in experiment [2]; 4 µg/mL (≈ 10 µM) in experiment [3]; 8 µg/mL (≈ 20 µM) in experiment [4]; 4 µg/mL (≈ 10 µM) in experiment [5]; 0.5 µg/mL (≈ 1.25 µM) in experiment [6].

`COc1c(-c2cc3n(c2)C[C@@H](C)NC3)c(F)cc2c1N(C1CC1)CC(C(=O)O)C2=O` (stereo not given in full): the MIC is 0.25 µg/mL (≈ 0.605 µM) in experiment [1]; 0.25 µg/mL (≈ 0.605 µM) in experiment [2]; 1 µg/mL (≈ 2.42 µM) in experiment [3]; 2 µg/mL (≈ 4.84 µM) in experiment [4]; 1 µg/mL (≈ 2.42 µM) in experiment [5]; 0.5 µg/mL (≈ 1.21 µM) in experiment [6].

Consider `COc1c(-c2cc3n(c2)CCNC3)c(F)cc2c1N(C1CC1)CC(C(=O)O)C2=O` (stereo not given), for which the MIC in experiment [1] was determined as 0.03 µg/mL (≈ 0.0751 µM); in experiment [2], 0.25 µg/mL (≈ 0.626 µM); in experiment [3] it was 1 µg/mL (≈ 2.5 µM); in experiment [4], 1 µg/mL (≈ 2.5 µM); in experiment [5], 1 µg/mL (≈ 2.5 µM); in experiment [6], 0.12 µg/mL (≈ 0.3 µM).

Consider `COc1c(-c2cc3n(c2)C[C@H](C)NC3)c(F)cc2c1N(C1CC1)CC(C(=O)O)C2=O` (stereo not given in full), for which the MIC in experiment [1] amounted to 0.03 µg/mL (≈ 0.0726 µM); in experiment [2], 0.12 µg/mL (≈ 0.29 µM); in experiment [3] it was 0.5 µg/mL (≈ 1.21 µM); in experiment [4] it was 1 µg/mL (≈ 2.42 µM); in experiment [5], 0.5 µg/mL (≈ 1.21 µM); in experiment [6], 0.25 µg/mL (≈ 0.605 µM). The ED50 in experiment [7] was 4 mg/kg; in experiment [8], less than 1.25 mg/kg.

For the compound `C[C@H]1NCCn2cc(-c3ccc4c(c3OC(F)F)N(C3CC3)CC(C(=O)O)C4=O)cc21` (stereo not given in full), the MIC in experiment [1] came out at 0.5 µg/mL (≈ 1.16 µM); in experiment [2], 1 µg/mL (≈ 2.32 µM); in experiment [3], 4 µg/mL (≈ 9.27 µM); in experiment [4], 16 µg/mL (≈ 37.1 µM); in experiment [5] it was 8 µg/mL (≈ 18.5 µM); in experiment [6] it was 4 µg/mL (≈ 9.27 µM).

With `C[C@H]1NCCn2cc(-c3cc4c(cc3F)C(=O)C(C(=O)O)CN4C3CC3)cc21` (stereo not given in full), the MIC in experiment [1] worked out at 0.25 µg/mL (≈ 0.652 µM); in experiment [2], 1 µg/mL (≈ 2.61 µM); in experiment [3], 4 µg/mL (≈ 10.4 µM); in experiment [4] it was 16 µg/mL (≈ 41.7 µM); in experiment [5], 8 µg/mL (≈ 20.9 µM); in experiment [6], 0.25 µg/mL (≈ 0.652 µM).

For `O=C(O)C1CN(C2CC2)c2c(ccc(-c3cc4n(c3)CCNC4)c2OC(F)F)C1=O` (stereo not given), the MIC in experiment [1] stood at 0.06 µg/mL (≈ 0.144 µM); in experiment [2], 0.5 µg/mL (≈ 1.2 µM); in experiment [3] it was 1 µg/mL (≈ 2.4 µM); in experiment [4] it was 8 µg/mL (≈ 19.2 µM); in experiment [6], 0.25 µg/mL (≈ 0.599 µM). The MIC entry in experiment [5] is “inactive”.

For `COc1c(-c2cc3n(c2)CCN[C@H]3C)c(F)cc2c1N(C1CC1)CC(C(=O)O)C2=O` (stereo not given in full), the MIC in experiment [1] was found to be 0.12 µg/mL (≈ 0.29 µM); in experiment [2], 0.5 µg/mL (≈ 1.21 µM); in experiment [3] it was 2 µg/mL (≈ 4.84 µM); in experiment [4] it was 4 µg/mL (≈ 9.67 µM); in experiment [5], 1 µg/mL (≈ 2.42 µM); in experiment [6], 0.5 µg/mL (≈ 1.21 µM).

In the case of `C[C@H]1Cn2cc(-c3nc4c(cc3F)C(=O)C(C(=O)O)CN4C3CC3)cc2CN1` (stereo not given in full), the MIC is 0.06 µg/mL (≈ 0.156 µM) in experiment [1]; 0.5 µg/mL (≈ 1.3 µM) in experiment [2]; 2 µg/mL (≈ 5.2 µM) in experiment [3]; 8 µg/mL (≈ 20.8 µM) in experiment [4]; 8 µg/mL (≈ 20.8 µM) in experiment [5]; 0.25 µg/mL (≈ 0.65 µM) in experiment [6].

For the compound `C[C@@H]1NCCn2cc(-c3cc4c(cc3F)C(=O)C(C(=O)O)CN4C3CC3)cc21` (stereo not given in full), the MIC in experiment [1] stood at 0.25 µg/mL (≈ 0.652 µM); in experiment [2], 1 µg/mL (≈ 2.61 µM); in experiment [3], 4 µg/mL (≈ 10.4 µM); in experiment [4], 16 µg/mL (≈ 41.7 µM); in experiment [5], 4 µg/mL (≈ 10.4 µM); in experiment [6], 0.5 µg/mL (≈ 1.3 µM).

In the case of `C[C@H]1COc2c(-c3cc4n(c3)CCNC4)c(F)cc3c2N1CC(C(=O)O)C3=O` (stereo not given in full), the MIC in experiment [1] is 0.5 µg/mL (≈ 1.3 µM); in experiment [2], 2 µg/mL (≈ 5.19 µM); in experiment [3], greater than 16 µg/mL; in experiment [4] it was greater than 16 µg/mL; in experiment [5], greater than 16 µg/mL; in experiment [6] it was 1 µg/mL (≈ 2.59 µM).

The values are drawn from ChEMBL document CHEMBL1155341, “Synthesis and antibacterial activity of 7-(1,2,3,4-tetrahydropyrrolo[1,2-a]pyrazin-7-yl) quinolones” (2009).
